Our source for the EC50, CC50 and MCC values is ChEMBL document CHEMBL1143578, “From 1-acyl-beta-lactam human cytomegalovirus protease inhibitors to 1-benzyloxycarbonylazetidines with improved antiviral activity. A straightforward approach to convert covalent to noncovalent inhibitors” (J Med Chem, 2005).

What is called EC50 is the concentration at which the effect is half-maximal. As usually defined, the CC50 is the concentration that lowers cell viability or growth by half.

Experiment [1] has as its system HEL. Kind of experiment: Effective concentration required to reduce Varicella-Zoster virus OKA(TK) plaque formation after 5 days in HEL fibroblast cell line. The conditions noted are these: Homo sapiens, 120 h. Type of experiment: functional, cell-based. The procedure, abridged:
(§1)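 Confluent HEL cells were inoculated with VZV at 20 PFU/well for 2 h. Residual virus was removed and varying compound concentrations were added in duplicate. Plaques were counted after 5 days. EC50 is the concentration halving plaque formation relative to untreated controls.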

Experiment [2] relates to HEL. As to the kind of experiment: Effective concentration required to reduce Varicella-Zoster virus 07/1(TK-) plaque formation after 5 days in HEL fibroblast cell line. The experiment is classed as functional, cell-based. The conditions noted are these: Homo sapiens, 120 h. The procedure, abridged: as §1
For experiment [3], the system named is HEL. Kind of experiment: Effective concentration required to inhibit human cytomegalo virus Davis induced cytopathicity in HEL fibroblast cell line after 7 days of postinfection. The experiment is classed as functional, cell-based. The conditions noted are these: 168 h. In short, it runs like this: (§2)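 Confluent HEL fibroblasts were infected with 100 PFU/well for 2 h, then residual virus was removed. Cells were incubated with a range of compound concentrations, in duplicate, for 7 days at 37 °C. Cells were ethanol-fixed and Giemsa-stained, and cytopathogenicity was scored microscopically. EC50 was read from plots of % cytopathogenicity against concentration.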
A general note: Damage to the host cells serves as the signal in cytopathic effect assays.

Experiment [4] concerns HEL. As to the kind of experiment: Cytotoxic concentration required to reduce HEL cell growth. Particulars: Homo sapiens. Type of experiment: functional. In short, it runs like this: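 HEL cells seeded at 5 × 10³ cells/well and allowed to proliferate 24 h, then exposed to a range of compound concentrations for 3 days at 37 °C. Cell number was counted with a Coulter counter. CC50 is the concentration giving 50% growth reduction versus untreated controls, read from plots of cell number (% of control) against concentration.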

Experiment [5] relates to HEL. Kind of experiment: Effective concentration required to inhibit human cytomegalo virus AD-169 induced cytopathicity in HEL fibroblast cell line after 7 days of postinfection. The experiment is classed as functional, cell-based. Particulars: 168 h. The procedure, abridged: as §2
The subject of experiment [6] is HEL. Kind of experiment: Minimum cytotoxic concentration required to cause a microscopically visible alteration of HEL fibroblast cell morphology. The experiment is classed as functional. The conditions noted are these: Homo sapiens. In short, it runs like this: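 HEL cell morphology was examined under the microscope after compound exposure. MCC is the lowest concentration producing a detectable alteration in morphology.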

Consider `CNC(=O)[C@H](C)NC(=O)C1(Cc2ccccc2)CCN1C(=O)OCc1ccccc1` (stereo not given in full), for which the EC50 in the experiment with HEL [1] is over 50 µM; in the experiment on HEL [2], over 50 µM; with HEL [3] it was 5 µM; with HEL [5], 7.4 µM. For the same molecule, the CC50 with HEL [4] is over 50 µM. Besides, the MCC in the experiment on HEL [6] was over 50 µM.

In the case of `C[C@H](NC(=O)C1(Cc2ccccc2)CCN1C(=O)OCc1ccccc1)C(=O)OC(C)(C)C` (stereo not given in full), the EC50 in the experiment with HEL [1] is 16 µM; in the experiment on HEL [2], over 16 µM; with HEL [3], 4.4 µM; in the experiment on HEL [5] it was 16 µM. In the experiment with HEL [4], this molecule returned a CC50 of 33 µM. Also, the MCC in the experiment on HEL [6] was found to be 80 µM.

Regarding `COC(=O)[C@@]1(Cc2ccccc2)CCN1C(=O)N[C@@H](C)c1ccccc1`, the EC50 in the experiment on HEL [1] is over 50 µM; with HEL [2], over 50 µM; in the experiment on HEL [5], over 20 µM. In addition, the CC50 in the experiment on HEL [4] is over 50 µM. In the experiment on HEL [6], this molecule returned an MCC of over 50 µM.

On to `C[C@H](NC(=O)C1(Cc2ccccc2)CCN1C(=O)OCc1ccccc1)C(N)=O` (stereo not given in full), for which the EC50 is over 80 µM in the experiment with HEL [1], over 80 µM in the experiment with HEL [2], 32 µM in the experiment on HEL [3] and 39 µM with HEL [5]. The same molecule yielded a CC50 in the experiment with HEL [4] of 50 µM. The molecule further came in with an MCC with HEL [6] of at least 400 µM.

Regarding `COC(=O)[C@]1(Cc2ccccc2)CCN1C(=O)N[C@@H](C)c1ccccc1`, the EC50 was 50 µM with HEL [1], 50 µM in the experiment with HEL [2] and over 20 µM in the experiment on HEL [5]. In the experiment on HEL [4], this molecule gave a CC50 of over 50 µM. In the experiment on HEL [6], the MCC is over 50 µM.

For `CC(C)(C)NC(=O)C1(Cc2ccccc2)CCN1C(=O)OCc1ccccc1` (stereo not given), the EC50 is over 3.2 µM with HEL [1], over 16 µM with HEL [2], 4.4 µM with HEL [3] and 5.5 µM in the experiment on HEL [5]. This molecule registered a CC50 with HEL [4] of 36 µM. The molecule further displayed an MCC with HEL [6] of at least 16 µM.

In the case of `C[C@@H](NC(=O)N1CCC1(Cc1ccccc1)C(=O)OC(C)(C)C)c1ccccc1` (stereo not given in full), the EC50 was 36 µM with HEL [1], 25 µM in the experiment on HEL [2], 33 µM in the experiment with HEL [3] and 40 µM in the experiment on HEL [5]. The molecule further displayed a CC50 in the experiment on HEL [4] of 57 µM. In addition, the MCC with HEL [6] was found to be 400 µM.

`C[C@H](NC(=O)C1(Cc2ccccc2)CCN1C(=O)OCc1ccccc1)C(=O)O` (stereo not given in full): the EC50 in the experiment with HEL [1] is over 80 µM; in the experiment with HEL [2] it was over 80 µM; in the experiment with HEL [3] it was over 80 µM; in the experiment on HEL [5], over 400 µM. In the experiment with HEL [4], this molecule displayed a CC50 of 124 µM. This molecule displayed an MCC in the experiment on HEL [6] of at least 400 µM.

As to `COC(=O)N1CCC1(Cc1ccccc1)C(=O)N[C@@H](C)C(N)=O` (stereo not given in full), the EC50 was over 400 µM in the experiment on HEL [1], 346 µM in the experiment on HEL [2], over 400 µM in the experiment with HEL [3] and over 400 µM with HEL [5]. Moreover, the CC50 with HEL [4] is over 200 µM. The molecule also had an MCC with HEL [6] of over 400 µM.

Consider `O=C(OCc1ccccc1)N1CCC1(Cc1ccccc1)C(=O)NC1CCCCC1` (stereo not given), for which the EC50 came to 7.8 µM in the experiment with HEL [1], 5.1 µM in the experiment on HEL [2], 3.2 µM in the experiment with HEL [3] and 5.9 µM in the experiment on HEL [5]. Besides, in the experiment on HEL [4], the CC50 was 37 µM. The same molecule came in with an MCC in the experiment on HEL [6] of at least 16 µM.

In the case of `COC(=O)[C@@]1(Cc2ccccc2)CC(=O)N1C(=O)N[C@@H](C)c1ccccc1`, the EC50 with HEL [1], in the experiment on HEL [2] and in the experiment with HEL [5] was over 50 µM in each case. For the same molecule, the CC50 in the experiment with HEL [4] is over 50 µM. This molecule also had an MCC with HEL [6] of over 50 µM.

For the molecule `CC(C)(C)OC(=O)C1(Cc2ccccc2)CC(=O)N1C(=O)OCc1ccccc1` (stereo not given), the EC50 with HEL [1] turned out to be 12 µM; with HEL [2] it was 8 µM. The same molecule returned an MCC with HEL [6] of 50 µM.

As for `C[C@@H](NC(=O)N1C(=O)C[C@@]1(Cc1ccccc1)C(=O)OC(C)(C)C)c1ccccc1`, the half-maximal effective concentration (EC50) with HEL [1] is over 50 µM; in the experiment on HEL [2], 23 µM. The same molecule had an MCC with HEL [6] of 200 µM.

For `C[C@@H](NC(=O)N1C(=O)C[C@]1(Cc1ccccc1)C(=O)OC(C)(C)C)c1ccccc1`, the EC50 in the experiment with HEL [1] and in the experiment on HEL [2] was over 50 µM in each case. Besides, in the experiment on HEL [6], the MCC is over 200 µM.

For the molecule `C[C@@H](NC(=O)N1C(=O)C[C@@]1(Cc1ccccc1)C(=O)O)c1ccccc1`, the results for the EC50 in the experiment with HEL [2] and with HEL [3] were 151 µM and over 200 µM, respectively. This molecule yielded an MCC in the experiment with HEL [6] of over 200 µM.

Regarding `C[C@H](NC(=O)N1C(=O)C[C@@]1(Cc1ccccc1)C(=O)OC(C)(C)C)c1ccccc1`, the EC50 in the experiment on HEL [1] came to 37 µM; in the experiment with HEL [2], 20 µM. In addition, the MCC in the experiment with HEL [6] amounted to 200 µM.

As to `C[C@@H](NC(=O)N1C(=O)C[C@]1(Cc1ccccc1)C(=O)O)c1ccccc1`, the EC50 in the experiment with HEL [1] and with HEL [2] was over 200 µM in each case. Further, the MCC in the experiment on HEL [6] came out at 200 µM.

`C[C@H](NC(=O)N1C(=O)C[C@]1(Cc1ccccc1)C(=O)O)c1ccccc1`: the EC50 in the experiment with HEL [2] is 111 µM; in the experiment on HEL [3], over 200 µM. The MCC in the experiment on HEL [6] is over 200 µM.

Consider `CC(C)(C)OC(=O)[C@]1(Cc2ccccc2)CC(=O)N1C(=O)Nc1ccccc1`, for which the EC50 worked out at 33 µM in the experiment with HEL [1], 13 µM in the experiment on HEL [2], 50 µM in the experiment on HEL [3] and 50 µM with HEL [5]. In the experiment with HEL [6], the MCC was determined as 200 µM.

In the case of `COC(=O)[C@]1(Cc2ccccc2)CC(=O)N1C(=O)N[C@@H](C)c1ccccc1`, the EC50 in the experiment on HEL [1], in the experiment with HEL [2] and with HEL [5] was over 50 µM each time. In addition, in the experiment on HEL [4], the CC50 is over 50 µM. In the experiment on HEL [6], this molecule yielded an MCC of over 50 µM.

`COC(=O)[C@H](C)NC(=O)C1(Cc2ccccc2)CCN1C(=O)OCc1ccccc1` (stereo not given in full): the EC50 in the experiment on HEL [1], in the experiment with HEL [2], in the experiment with HEL [3] and in the experiment with HEL [5] was over 80 µM each time. In the experiment on HEL [4], this molecule showed a CC50 of 50 µM. The same molecule showed an MCC with HEL [6] of 400 µM.

Take `CC(C)(C)OC(=O)C1(Cc2ccccc2)CCN1C(=O)OCc1ccccc1` (stereo not given): the EC50 in the experiment with HEL [1] was over 2 µM; with HEL [2], over 2 µM; in the experiment with HEL [3], 0.6 µM; in the experiment on HEL [5], 0.7 µM. Further, the MCC in the experiment on HEL [6] came out at 5 µM.

As for `CC(C)(C)OC(=O)N1C(=O)CC1(Cc1ccccc1)C(=O)OC(C)(C)C` (stereo not given), the EC50 with HEL [3] and with HEL [5] was over 200 µM throughout. In the experiment on HEL [6], the MCC is over 200 µM.

As to `C[C@H](NC(=O)N1C(=O)C[C@@]1(Cc1ccccc1)C(=O)O)c1ccccc1`, the EC50 is over 200 µM in the experiment with HEL [1] and 110 µM in the experiment on HEL [2]. Besides, the MCC in the experiment on HEL [6] was found to be 200 µM.

In the experiment with HEL [4], `O=C1C[C@H](Cc2ccccc2)N1C(=O)NCc1ccccc1` showed a CC50 of over 250 µM.

As to `C[C@H](NC(=O)N1C(=O)C[C@]1(Cc1ccccc1)C(=O)OC(C)(C)C)c1ccccc1`, the values for the EC50 in the experiment on HEL [1] and in the experiment with HEL [2] were over 50 µM and 14 µM, respectively. This molecule gave an MCC in the experiment with HEL [6] of 200 µM.

With `Nc1nc2c(ncn2COCCO)c(=O)[nH]1` [ACYCLOVIR], the EC50 stood at 7.1 µM in the experiment on HEL [1], 111 µM in the experiment with HEL [2], 20 µM in the experiment with HEL [3] and 17 µM in the experiment with HEL [5]. This molecule also came in with a CC50 in the experiment on HEL [4] of 511 µM. Further, the MCC in the experiment on HEL [6] was over 1200 µM.

In the case of `O=c1[nH]c(=O)n([C@H]2C[C@H](O)[C@@H](CO)O2)cc1/C=C/Br` [BRIVUDINE], the EC50 in the experiment with HEL [2] is 103 µM; in the experiment with HEL [3] it was over 100 µM; in the experiment with HEL [5], over 100 µM. This molecule also showed a half-maximal cytotoxic concentration (CC50) with HEL [4] of 249 µM. The molecule further displayed an MCC in the experiment with HEL [6] of 1200 µM.

Turning to `Nc1ccn(C[C@@H](CO)OCP(=O)(O)O)c(=O)n1` [CIDOFOVIR], the results for the EC50 in the experiment with HEL [3] and in the experiment with HEL [5] were 1 µM and 0.6 µM, respectively. The same molecule gave an MCC in the experiment with HEL [6] of over 1400 µM.

In the experiment with HEL [6], `Nc1nc2c(ncn2COC(CO)CO)c(=O)[nH]1` [GANCICLOVIR] showed an MCC of over 1500 µM.
